Measurements from ChEMBL document CHEMBL3352447, “Structural development studies of PPARs ligands based on tyrosine scaffold” (Eur J Med Chem, 2015).
Activity calls are given as the source filed them. The rule behind the calls is not given here.

How the values were obtained:
Format in all cases: cell-based
[1] = molecular target: T1, Peroxisome proliferator-activated receptor gamma (Homo sapiens) (UniProt P37231); experiment: Agonist activity at human GAL4-PPARgamma ligand binding domain expressed in human HepG2 cells assessed as maximum fold induction by luciferase reporter gene assay relative to rosiglitazone
T1 sequence (whole entry): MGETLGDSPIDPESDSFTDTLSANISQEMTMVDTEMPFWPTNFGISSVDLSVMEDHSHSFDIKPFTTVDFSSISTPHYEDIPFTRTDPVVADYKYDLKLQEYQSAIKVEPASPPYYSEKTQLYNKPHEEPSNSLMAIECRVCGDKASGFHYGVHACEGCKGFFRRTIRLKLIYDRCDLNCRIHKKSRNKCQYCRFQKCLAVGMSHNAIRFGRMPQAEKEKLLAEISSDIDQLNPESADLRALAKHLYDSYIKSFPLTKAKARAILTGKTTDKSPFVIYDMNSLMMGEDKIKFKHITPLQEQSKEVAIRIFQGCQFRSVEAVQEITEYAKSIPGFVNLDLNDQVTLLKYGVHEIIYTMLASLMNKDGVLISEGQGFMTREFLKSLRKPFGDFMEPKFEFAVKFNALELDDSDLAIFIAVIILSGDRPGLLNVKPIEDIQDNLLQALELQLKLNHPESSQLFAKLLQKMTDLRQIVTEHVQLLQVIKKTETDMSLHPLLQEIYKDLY
Summary of the method: (§1)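 HepG2 cells grown in MEM with 10% heat-inactivated FBS, penicillin/streptomycin, 37 °C, 5% CO2. 10^5 cells/well seeded, transfected after 24 h by calcium phosphate with Gal4-PPAR LBD expression plasmid (30 ng), pGal5TKpGL3 luciferase reporter (100 ng) and pCMVbgal (250 ng). Ligand added 4 h post-transfection for 20 h, in triplicate. Luciferase read in cell extracts, with β-galactosidase measured using ONPG.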

[2] = molecular target: T2, Peroxisome proliferator-activated receptor gamma (Homo sapiens, UniProt P37231); experiment: Agonist activity at human GAL4-PPARgamma ligand binding domain expressed in human HepG2 cells by luciferase reporter gene assay; summary of the method: as §1
T2 sequence (P37231 whole entry): T1 sequence (whole entry)

[3] = molecular target: T3, Peroxisome proliferator-activated receptor delta (Homo sapiens, UniProt Q03181); experiment: Agonist activity at human GAL4-PPARdelta ligand binding domain expressed in human HepG2 cells by luciferase reporter gene assay
T3 sequence (Q03181 whole entry): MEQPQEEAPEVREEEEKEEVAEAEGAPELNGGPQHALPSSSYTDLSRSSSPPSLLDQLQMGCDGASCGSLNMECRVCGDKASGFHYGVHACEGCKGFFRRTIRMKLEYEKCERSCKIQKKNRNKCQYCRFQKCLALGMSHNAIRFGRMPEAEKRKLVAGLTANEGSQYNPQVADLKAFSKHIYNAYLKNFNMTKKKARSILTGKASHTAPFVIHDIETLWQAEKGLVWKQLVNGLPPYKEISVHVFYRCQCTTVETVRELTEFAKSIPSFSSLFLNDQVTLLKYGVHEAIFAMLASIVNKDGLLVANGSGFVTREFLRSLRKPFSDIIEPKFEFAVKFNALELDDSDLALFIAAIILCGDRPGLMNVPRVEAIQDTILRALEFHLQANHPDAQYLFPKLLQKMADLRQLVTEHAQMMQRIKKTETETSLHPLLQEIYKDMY

[4] = molecular target: T4, Peroxisome proliferator-activated receptor alpha (Homo sapiens, UniProt Q07869); experiment: Agonist activity at human GAL4-PPARalpha ligand binding domain expressed in human HepG2 cells by luciferase reporter gene assay; summary of the method: as §1
T4 sequence (Q07869 whole entry): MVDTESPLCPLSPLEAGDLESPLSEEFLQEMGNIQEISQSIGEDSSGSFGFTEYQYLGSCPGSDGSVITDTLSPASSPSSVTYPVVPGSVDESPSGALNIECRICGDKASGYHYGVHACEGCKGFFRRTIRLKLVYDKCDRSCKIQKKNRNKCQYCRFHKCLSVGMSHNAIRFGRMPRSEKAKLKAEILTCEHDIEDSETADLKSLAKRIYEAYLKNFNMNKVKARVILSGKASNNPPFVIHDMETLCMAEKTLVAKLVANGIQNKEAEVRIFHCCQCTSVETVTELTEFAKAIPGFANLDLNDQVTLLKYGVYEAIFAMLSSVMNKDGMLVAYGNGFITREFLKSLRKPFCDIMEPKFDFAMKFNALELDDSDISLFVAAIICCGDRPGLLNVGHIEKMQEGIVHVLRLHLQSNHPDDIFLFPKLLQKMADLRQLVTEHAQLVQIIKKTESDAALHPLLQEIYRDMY

[5] = molecular target: T5, Peroxisome proliferator-activated receptor alpha (Homo sapiens) (UniProt Q07869); experiment: Agonist activity at human GAL4-PPARalpha ligand binding domain expressed in human HepG2 cells assessed as maximum fold induction by luciferase reporter gene assay relative to Wy-14643; summary of the method: as §1
T5 sequence (whole entry): T4 sequence (Q07869 whole entry)

Row | Structure (SMILES) | Emax [1] | EC50 ([2]; hepg2) | EC50 [3] | EC50 ([2]; read-out: EC50) [nM] | EC50 [4] | Emax [5]
1 | Cc1cccc(Nc2cc(Cl)nc(SCC(=O)O)n2)c1C [PIRINIXIC ACID] | inactive | Not Active |  |  |  | 
2 | C/C(=C\C(=O)c1ccccc1)NC(Cc1ccc(OCCCOc2ccc(/C=C/c3ccc(C(F)(F)F)cc3)cc2)cc1)C(=O)O (stereo not given) | 46% |  | Not Active | 32 | Not Active | 
3 | C/C(=C\C(=O)c1ccccc1)NC(Cc1ccc(OCCOc2ccc(/C=C/c3ccccc3)cc2)cc1)C(=O)O (stereo not given) | 75% |  | Not Active | 12 |  | 20%
4 | C/C(=C\C(=O)c1ccccc1)NC(Cc1ccc(OCCOc2ccc(/C=C/c3ccc(Cl)cc3)cc2)cc1)C(=O)O (stereo not given) | 50% |  | Not Active | 26 | Not Active | 
5 | CC(=O)/C=C(\C)NC(Cc1ccc(OCCOc2ccc(/C=C/c3ccccc3)cc2)cc1)C(=O)O (stereo not given) | 61% |  | Not Active | 250 | Not Active | 
6 | C/C(=C\C(=O)c1ccccc1)NC(Cc1ccc(OCCOc2ccc(/N=N/c3ccc(Cl)cc3)cc2)cc1)C(=O)O (stereo not given) | 52% |  | Not Active | 39 | Not Active | 
7 | CN(CCOc1ccc(CC2SC(=O)NC2=O)cc1)c1ccccn1 (stereo not given) [ROSIGLITAZONE] |  |  |  |  | Not Active | inactive
8 | C/C(=C\C(=O)c1ccccc1)NC(Cc1ccc(OCCCOc2ccc(/C=C/c3ccccc3)cc2)cc1)C(=O)O (stereo not given) | 65% |  | Not Active | 47 |  | 9%
9 | C/C(=C\C(=O)c1ccccc1)NC(Cc1ccc(OCCOc2ccc(/C=C/c3ccc(C)cc3)cc2)cc1)C(=O)O (stereo not given) | 77% |  | Not Active | 21 | Not Active | 
10 | CCCc1c(OCCCOc2ccc(OCC(=O)O)cc2)ccc(C(C)=O)c1O |  | Not Active |  |  | Not Active | 
11 | C/C(=C\C(=O)c1ccccc1)NC(Cc1ccc(OCCOc2ccc(/N=N/c3ccccc3)cc2)cc1)C(=O)O (stereo not given) | 54% |  | Not Active | 183 | Not Active | 
12 | C/C(=C\C(=O)c1ccccc1)NC(Cc1ccc(OCCCOc2ccc(/N=N/c3ccccc3)cc2)cc1)C(=O)O (stereo not given) | 31% |  | Not Active | 1370 |  | 8%
13 | C/C(=C\C(=O)c1ccccc1)NC(Cc1ccc(OCCCOc2ccc(/C=C/c3ccc(Cl)cc3)cc2)cc1)C(=O)O (stereo not given) | 56% |  | Not Active | 12 | Not Active | 
14 | O=C(/C=C/c1ccccc1)NC(Cc1ccc(OCCOc2ccc(/C=C/c3ccccc3)cc2)cc1)C(=O)O (stereo not given) | 45% |  | Not Active | 640 | Not Active | 
15 | C/C(=C\C(=O)c1ccccc1)NC(Cc1ccc(OCCOc2ccc(/C=C/c3ccc(C(F)(F)F)cc3)cc2)cc1)C(=O)O (stereo not given) | 69% |  | Not Active | 84 | Not Active | 
16 | COc1ccc(/N=N/c2ccc(OCCCOc3ccc(CC(N/C(C)=C/C(=O)c4ccccc4)C(=O)O)cc3)cc2)cc1 (stereo not given) | 24% |  | Not Active |  | Not Active | 
17 | C/C(=C\C(=O)c1ccccc1)NC(Cc1ccc(OCCCOc2ccc(/N=N/c3ccc(Cl)cc3)cc2)cc1)C(=O)O (stereo not given) | 59% |  | Not Active | 47 | Not Active | 
18 | C/C(=C\C(=O)c1ccccc1)NC(Cc1ccc(OCCCOc2ccc(/N=N/c3ccc([N+](=O)[O-])cc3)cc2)cc1)C(=O)O (stereo not given) | 54% |  | Not Active | 29 | Not Active | 
